Only some compounds are listed: those with a hit (about 2% of all), similar ones and a draw of the others.
p47phox inh = p47phox/p22phox peptide binding inhibitors, primary screen, biochemical, uHTS, NADPH oxidase regulatory subunit; Neutrophil cytosol factor 1 (Homo sapiens), P14598; fluorescence polarization, 2 h; inhibition, % at 24.7 µM; hit rate 0.53% among 220,000;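 further: 0% = p47phox with labelled peptide and 100% = labelled peptide alone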
14-3-3 Bad PPI = inhibitors of 14-3-3 zeta/Bad binding, primary screen, biochemical, TR-FRET, bovine 14-3-3 zeta; 14-3-3 protein zeta/delta (Bos taurus), P63103; TR-FRET 14-3-3zeta/Dy647-pBad peptide displacement, 1 h; inhibition, % at 21.7 µM; hit rate 0.71% among 220,000; AID 781, 2007;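 active means inhibition above about 70%, limit read from the data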;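 further: 0% = full 14-3-3 plus peptide FRET controls and 100% = background without 14-3-3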
Hck Nef HTS = inhibitors of Nef-activated human Hck kinase, primary screen, biochemical, Z-Lyte FRET, 384-well, Hck-YEEI; Tyrosine-protein kinase HCK (Homo sapiens), P08631; Recombinant Hck-YEEI plus Nef, Z-Lyte FRET kinase assay; inhibition, % at 20 µM; hit rate 0.68% among 220,000;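 active means Hck-Nef kinase inhibition above about 50%, limit read from the data; inactive means inhibition below that limit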;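 further: 0% = DMSO with Hck plus Nef and 100% = Hck alone without Nef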
Diaphorase act = compounds boosting diaphorase resazurin reduction – biochemical, uHTS, resorufin fluorescence, counter-screen for diaphorase-coupled primary assays, primary screen; AID 1229, 2008; Diaphorase/resazurin coupled assay, 16 min; stronger effect = higher value; 1 = vehicle wells, 0 = NADH-free wells; activation factor at 20 µM; hit rate 0.005% among 190,000;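 active means diaphorase activity raised at least twofold by the compound at 20 µM; inactive means activation factor below 2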
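test system = bacterial diaphorase enzyme (C. kluyveri) | quantity = enzyme 0.07 U/mL final | reagent = NADH substrate 0.114 mM plus resazurin dye 0.1 mM, final | incubation = 16 min enzyme reaction, ambient temperature | buffer or medium = HEPES pH 7.4 buffer with MgCl2 and Tween 20 | signal = fluorescence of resorufin, 544 nm excitation, 590 nm emission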
eIF4E-4G inh = eIF4E–eIF4G protein interaction inhibitors, primary screen, biochemical, uHTS, TR-FRET, eIF4GI fragment. AID 782, 2007. inhibition, % at 21.7 µM. Eukaryotic translation initiation factor 4E (Mus musculus) + Eukaryotic translation …. hit rate 0.37% among 220,000. TR-FRET eIF4E-eIF4GI(517-606) binding, 2 h;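 further: 0% = full FRET control wells and 100% = background wells lacking eIF4GI fragment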
Active calls of the source: *; / = no result shown; + = active, no number; [ ] = dose if it differs, or a comment.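 How the source made its calls, unless noted: active means inhibition above about 30% (limit read from the data); inactive means the rest.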

SMILES | p47phox inh | 14-3-3 Bad PPI | Hck Nef HTS | Diaphorase act | eIF4E-4G inh
COc1cccc(/C=N/NC(=O)CNC(=O)COc2ccccc2)c1O | 81.6* | -9.2 | -17.2 | / | 2.5
CCOC(=O)Cn1c(=O)cnc2ccccc21 | 31.8* | 1.5 | 1.2 | 0.9 | 2.6
COc1ccc(Cn2c(-c3ccccc3)nc3c(c(=O)c4ccccc4n3C)c2=O)cc1 | 18.8 | 19.7 | 20.7 | 1 | 4.7
CCOC(=O)C1CCN(Cc2ccc(F)c(Br)c2)CC1 | -7.9 | 23.2 | -1.5 | 0.8 | 0.8
O=[N+]([O-])c1ccc(N/N=C/c2cn(Cc3ccc(F)cc3)c3ccccc23)nc1 | 9.1 | 38.2 | 7.3 | 0.9 | 3.3
Cc1c(C(=O)C(=O)N2c3ccccc3CC2C)c2ccccc2n1C (configuration not stated) | 40.5* | -16.7 | 19.9 | 0.8 | -0.1
O=C(NNC(=O)c1cccs1)c1ccc([N+](=O)[O-])cc1 | -3.0 | 1.5 | 4.3 | 1 | 1.5
NS(=O)(=O)c1ccc(NC(=S)NCc2ccc(Cl)cc2)cc1 | -3.1 | 12.5 | -0.7 | 0.8 | 35.1*
O=c1/c(=C/c2ccccn2)sc2nc3ccccc3n12 | -0.2 | 15.7 | 20.2 | 0.8 | -11.9
COc1ccccc1NC(=O)c1ccc(NC(=O)c2cc3c(s2)CCC3)cc1 | -14.6 | 79.2*[fluorescence artefact?] | 1.9 | 0.8 | 41.5*
O=C(O)CCCCCN1C(=O)/C(=C\c2ccc(-c3ccc(Cl)cc3)o2)SC1=S | 15.8 | 70.6* | 46.9 | / | 24.4
Cc1ccc(S(=O)(=O)N2CCN(CC(O)c3ccccc3)CC2)cc1C (configuration not stated) | -8.9 | -14.2 | 23.5 | 0.8 | 0.6
O=C(Nc1ccc2c(c1)OCCO2)c1c(F)c(F)c(F)c(F)c1F | 63.5* | 9.1 | 12.5 | 0.9 | 0.7
Cc1c(NC(=O)CN2CCN(c3ccccc3)CC2)c(=O)n(-c2ccccc2)n1C | -6.3 | -3.7 | 1.6 | 0.9 | 5.3
Cc1ccc(CNC(=O)CCc2nc(-c3cccs3)no2)cc1 | 199.6* | -3.6 | 4.4 | 0.8 | 1.8
N#Cc1c(NCCCO)nc(-c2ccco2)c2c1CCCC2 | -8.8 | 3.5 | 140.5* | 0.9 | -0.2
CCNc1nc2nc3ccc(C)cn3c(=O)c2cc1C(=O)NCC1CCCO1 (configuration not stated) | 2.2 | -6.1 | + | 0.9 | -2.2
C=CCc1cccc2cc(C(=O)Nc3ccccc3C(=O)O)c(=O)oc12 | -20.6 | 3.4 | 31.2 | 0.1 | 5.0
COc1ccccc1-c1noc(-c2ccccc2)n1 | -12.9 | 3.8 | 1.2 | 0.9 | 86.7*
O=C(Cn1cc2c(n1)CCCC2)NCc1cccs1 | -7.7 | 6.5 | 1.8 | 0.8 | -7.8
Cn1c(=O)cc2c3c(c(N4CCCCC4)ccc31)C(=O)c1ccccc1-2 | 34.5* | -29.8 | 27.2 | / | -13.7
COc1ccc2nc(NC(=O)c3ccc(-n4nc(C)cc4C)cc3)sc2c1 | -2.7 | 2.6 | 1.7 | 0.9 | -8.1
O=C1C=C(c2ccc(Cl)cc2)OC2(CCCC2)O1 | 0.6 | 72.0* | -0.1 | 0.9 | 10.3
Cc1ccc2nc3sc(-c4nnc(-c5ccccc5[N+](=O)[O-])o4)c(N)c3cc2c1 | 43.5* | 88.1*[fluorescence artefact?] | 6.6 | 1 | 3.0
COc1ccc(C2=NOC(C(=O)Nc3cccnc3Cl)C2)cc1 (configuration not stated) | 7.5 | -6.1 | 15.5 | 1.2 | 0.2
SMILES | p47phox inh | 14-3-3 Bad PPI | Hck Nef HTS | Diaphorase act | eIF4E-4G inh
CCCC(c1nnnn1CCOC)N1CCN(Cc2ccccc2)CC1 (configuration not stated) | -0.2 | 43.8 | -0.2 | 0.9 | 7.2
COc1c(F)c(F)c(C(=O)Nc2ccc(-c3nc4ccccc4[nH]3)cc2)c(F)c1F | -3.5 | -9.9 | 24.7 | 1 | -4.0
CCOc1cccc(OCCCCn2ccnc2)c1 | -16.1 | 34.2 | 1.1 | 0.8 | 36.4*
CN(C)c1nc(-c2cccs2)cc(C(F)(F)F)c1C#N | 58.0* | 2.9 | -0.7 | / | 2.2
COc1ccc(/C=C2\SC(=S)N(CCCC(=O)NNC(=O)c3ccccc3O)C2=O)cc1 | 3.6 | 2.8 | 28.3 | 1.1 | 7.0
O=C(Nc1cccc(Cl)c1)Nc1nnc(-c2ccncc2)s1 | -9.3 | 81.0* | 56.8* | 0.8 | 4.2
COc1cnc(-c2ccccn2)nc1Sc1ccc(F)cc1 | -0.9 | -24.1 | 22.1 | 1.2 | 1.4
CCOC(=O)C1=C(O)CSC1=Nc1ccc(Cl)cc1 | + | 0.8 | 0.4 | 0.9 | -1.7
CCN1CCN(C(=S)Nc2ccc3nc4n(c(=O)c3c2)CCCCC4)CC1 | 0.0 | -6.0 | 2.2 | 0.9 | 0.2
CCOC(=O)C1CCCCN1Cc1cccc(OC)c1OC (configuration not stated) | -0.5 | 75.8* | -1.5 | 0.9 | 4.2
Brc1ccc(CSc2nnc(-c3cccnc3)o2)cc1 | -2.9 | -2.9 | 51.1* | 0.9 | -0.2
COc1cc(C(=O)NCC(C)C)cc(OC)c1OC | 10.8 | 21.3 | 2.1 | 1.1 | -0.1
COc1ccc(/C=C/C(=O)NCc2cn(C)nc2C)cc1COc1ccc(Cl)cc1Br | -4.1 | -3.5 | -0.3 | 1 | -1.3
CC(C)(C)C(=O)Cn1ncc(Cl)c(Cl)c1=O | 7.4 | 3.5 | 15.8 | 0.9 | 1.0
CC(C)Cc1nc2c(nnn2Cc2ccccc2F)c(=O)[nH]1 | 2.0 | -7.0 | 14.1 | / | -9.7
O=C(O)C1CCN(c2ccc(S(=O)(=O)N3CCOCC3)cc2[N+](=O)[O-])CC1 | 68.8* | 88.6* | 5.6 | 1 | -5.4
CC(C)N1C(=O)C(O)(C2COC(C)(C)CC2=O)c2ccccc21 (configuration not stated) | 0.0 | 70.7* | 16.3 | 1 | -3.4
O=C(C(c1ccccc1)c1ccccc1)N1CCN(Cc2ccncc2)CC1 | -6.7 | 75.5* | 0.2 | 0.8 | -6.7
Cc1nc2ccccc2nc1OCc1ccccc1 | -6.2 | 0.0 | -0.7 | 0.9 | 0.7
COc1ccc(N2C(=O)CS/C2=N\C(=S)Nc2ccccc2)cc1 | -15.6 | -2.5 | 1.1 | / | -3.3
CSc1ccc(/C=C(/NC(=O)c2ccc(C)cc2)C(=O)Nc2cccc(F)c2)cc1 | 67.3* | 3.2 | 2.3 | 0.9 | 2.6
CN(Cc1cccs1)C(=O)Cn1cnc2ccccc2c1=O | -10.1 | -15.0 | 23.0 | 0.9 | 1.6
O=C(COc1ccc2ccccc2c1)Nc1cccc2c1C(=O)NC2=O | 19.9 | 65.6 | 59.7* | 0.9 | 12.9
COc1ccc(/C=N/NC(=O)c2nn(-c3ccc(C)c(C)c3)c(=O)c3ccccc23)cc1 | + | -2.9 | 0.0 | 0.8 | -9.4

High-throughput results from PubChem.
